Test results from ChEMBL document CHEMBL1124187, “Nucleosides. 150. Synthesis and some biological properties of 5-monofluoromethyl, 5-difluoromethyl, and 5-trifluoromethyl derivatives of 2'-deoxyuridine and 2'-deoxy-2'-fluoro-beta-D-arabinofuranosyluracil” (1988).

Assays:
HL-60 [1] = test: Growth inhibition against HL-60 after 48 hours incubation period; type: functional; details: Homo sapiens, HL-60, 48 h; read-out: ID50 (the source's name)
How it was run: (§1)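 HL-60 cell growth inhibition; ID50 derived from six concentrations of each nucleoside using the median-effect equation and plot.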

Human alphaherpesvirus 2 = test: Effective dose required for antiherpes activity against HSV-2(G) strain; type: functional; details: read-out: ED50 (the source's name)
HL-60 [2] = test: Growth inhibition against HL-60 after 72 hours incubation period; type: functional; details: Homo sapiens, HL-60, 72 h; read-out: ID50 (the source's name); how it was run: as §1
HL-60 [3] = test: The compound was tested for [3H]TdR incorporation into DNA in HL-60 cells; type: functional; details: Homo sapiens, HL-60, 30 min; read-out: ID50 (the source's name)
How it was run: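 HL-60 cells labelled with [methyl-3H]TDR (1 µCi, 0.02 µM) for 30 min, then label incorporated into DNA measured. ID50 derived from six nucleoside concentrations using the median-effect equation and plot.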

Human alphaherpesvirus 1 = test: Effective dose required for antiherpes activity against HSV-1(F) strain; type: functional; details: read-out: ED50 (the source's name)
[4] = biological target: Thymidylate synthase (Mus musculus) (UniProt P07607); test: The compound was tested for inhibition of thymidylate synthase (TS) in L1210 cells; type: cell-based
How it was run: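 In situ thymidylate synthase activity in intact L1210 cells, measured as tritium released from [5-3H]UDR. Reported as ID50.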

HL-60 [5] = test: Growth inhibition against HL-60 after 24 hours incubation period; type: functional; details: Homo sapiens, HL-60, 24 h; read-out: ID50 (the source's name); how it was run: as §1
Homo sapiens = species: Homo sapiens; test: Growth inhibition against HL-60 after 24 hr incubation period; type: functional; how it was run: as §1

Chain of Thymidylate synthase (Mus musculus) (P07607 whole entry, looked up): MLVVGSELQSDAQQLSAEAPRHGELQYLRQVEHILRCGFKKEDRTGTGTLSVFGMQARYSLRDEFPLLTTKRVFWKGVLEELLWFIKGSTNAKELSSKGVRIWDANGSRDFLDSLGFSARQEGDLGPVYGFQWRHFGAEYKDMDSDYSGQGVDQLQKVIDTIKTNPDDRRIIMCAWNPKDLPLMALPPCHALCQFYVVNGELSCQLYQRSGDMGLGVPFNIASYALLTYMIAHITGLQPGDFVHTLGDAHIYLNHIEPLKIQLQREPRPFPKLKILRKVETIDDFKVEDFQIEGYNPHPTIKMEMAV

SMILES	IC50 (HL-60 [1]) [µM]	EC50 (Human alphaherpesvirus 2) [µM]	IC50 (HL-60 [2]) [µM]	IC50 (HL-60 [3]) [µM]	EC50 (Human alphaherpesvirus 1) [µM]	ID50 [4] [µM]	IC50 (HL-60 [5]) [µM]	ID50 (Homo sapiens) [µM]
O=c1[nH]c(=O)n([C@@H]2O[C@H](CO)[C@@H](O)[C@@H]2F)cc1C(F)F	12	1.04	6.6	> 1000	0.34	56	97	–
O=c1[nH]c(=O)n([C@H]2C[C@H](O)[C@@H](CO)O2)cc1C(F)F	1.25	1.17	0.12	5.1	0.8	0.063	4	–
O=c1[nH]c(=O)n([C@H]2C[C@H](O)[C@@H](CO)O2)cc1CO	–	–	–	–	–	> 1000	–	–
CC(=O)OC[C@H]1O[C@@H](n2cc(C(F)F)c(=O)[nH]c2=O)[C@@H](F)[C@@H]1OC(C)=O	83	2.16	40	–	0.71	–	–	257
Cc1cn([C@@H]2O[C@H](CO)[C@@H](O)[C@@H]2F)c(=O)[nH]c1=O [5-METHYL-2'-FLUOROARAURACIL]	51	0.07	25	20	0.07	> 1000	136	–
O=c1[nH]c(=O)n([C@@H]2O[C@H](CO)[C@@H](O)[C@@H]2F)cc1CO	1160	5.5	1920	–	2	> 1000	> 5000	–
Cc1cn([C@H]2C[C@H](O)[C@@H](CO)O2)c(=O)[nH]c1=O [DOXRIBTIMINE]	461	> 1000	336	0.61	> 1000	75	901	–
O=c1[nH]c(=O)n([C@@H]2O[C@H](CO)[C@@H](O)[C@@H]2F)cc1CF	202	0.8	119	189	0.68	> 1000	995	–
CC(=O)OC[C@H]1O[C@@H](n2cc(C(F)(F)F)c(=O)[nH]c2=O)[C@@H](F)[C@@H]1OC(C)=O	62	1.3	65	–	1.3	–	54	–
CC(=O)OC[C@H]1O[C@@H](n2cc(CF)c(=O)[nH]c2=O)C[C@@H]1OC(C)=O	976	> 100	324	–	> 100	–	3470	–
CC(=O)OC[C@H]1O[C@@H](n2cc(C)c(=O)[nH]c2=O)[C@@H](F)[C@@H]1OC(C)=O	209	1.23	119	–	0.44	–	> 1000	–
CC(=O)OC[C@H]1O[C@@H](n2cc(CF)c(=O)[nH]c2=O)[C@@H](F)[C@@H]1OC(C)=O	500	5.19	312	–	2.43	–	860	–
O=c1[nH]c(=O)n([C@H]2C[C@H](O)[C@@H](CO)O2)cc1CF	> 1000	> 100	> 1000	18.6	> 100	11	178	–
CC(=O)OC[C@H]1O[C@@H](n2cc(C(F)(F)F)c(=O)[nH]c2=O)C[C@@H]1OC(C)=O	19	16.3	8.5	–	4.7	–	501	–
O=Cc1cn([C@@H]2O[C@H](CO)[C@@H](O)[C@@H]2F)c(=O)[nH]c1=O	–	–	–	–	–	> 1000	–	–
O=c1[nH]c(=O)n([C@H]2C[C@H](O)[C@@H](CO)O2)cc1C(F)(F)F [TRIFLURIDINE]	1.7	1.88	0.14	14	0.77	0.035	1.5	–
CC(=O)OC[C@H]1O[C@@H](n2cc(C(F)F)c(=O)[nH]c2=O)C[C@@H]1OC(C)=O	14	25.1	14	–	17	–	83	–
O=c1[nH]c(=O)n([C@@H]2O[C@H](CO)[C@@H](O)[C@@H]2F)cc1C(F)(F)F	29	1.7	17	> 1000	0.83	14	304	–
